From ChEMBL document CHEMBL3525906, “A comprehensive assessment of repaglinide metabolic pathways: impact of choice of in vitro system and relative enzyme contribution to in vitro clearance” (Drug Metab Dispos, 2012) come the findings set out here.

A short description of data set [1]: Retention time of the compound by LC-MS/MS method. The format is physicochemical.
For data set [2], the species on record is Homo sapiens. Briefly: Unbound intrinsic clearance in human hepatic S9 fraction assessed as gemfibrozil glucuronide-mediated inhibition of 2-despiperidyl-2-amino repaglinide intrinsic clearance at 0.5 to 150 uM by LC-MS/MS method.
Data set [3] can be described thus: Ratio of human recombinant CYP3A4-mediated unbound intrinsic clearance to human recombinant CYP3A5-mediated unbound intrinsic clearance. The following applies: recombinant enzyme. The format is ADME.
Data set [4] is described as follows: Ratio of human recombinant CYP3A4-mediated unbound intrinsic clearance to human recombinant CYP2C8-mediated unbound intrinsic clearance. The format is ADME. The settings on record: recombinant enzyme.
Data set [5] is filed under the species Homo sapiens. Description: Unbound intrinsic clearance in human hepatic S9 fraction assessed as ketoconazole-mediated inhibition of 3'-hydroxy repaglinide intrinsic clearance at 0.5 to 150 uM by LC-MS/MS method.
A short description of data set [6]: Ratio of human recombinant CYP2C8-mediated unbound intrinsic clearance to human recombinant CYP3A5-mediated unbound intrinsic clearance. The format is ADME. The following applies: recombinant enzyme.
Data set [7] is described as follows: Ratio of human recombinant CYP2C8-mediated unbound intrinsic clearance to human recombinant CYP3A4-mediated unbound intrinsic clearance. Format: ADME. The following applies: recombinant enzyme.
The target of data set [8] is T1, Cytochrome P450 2C8 (Homo sapiens, UniProt P10632).
T1 sequence (P10632 whole entry): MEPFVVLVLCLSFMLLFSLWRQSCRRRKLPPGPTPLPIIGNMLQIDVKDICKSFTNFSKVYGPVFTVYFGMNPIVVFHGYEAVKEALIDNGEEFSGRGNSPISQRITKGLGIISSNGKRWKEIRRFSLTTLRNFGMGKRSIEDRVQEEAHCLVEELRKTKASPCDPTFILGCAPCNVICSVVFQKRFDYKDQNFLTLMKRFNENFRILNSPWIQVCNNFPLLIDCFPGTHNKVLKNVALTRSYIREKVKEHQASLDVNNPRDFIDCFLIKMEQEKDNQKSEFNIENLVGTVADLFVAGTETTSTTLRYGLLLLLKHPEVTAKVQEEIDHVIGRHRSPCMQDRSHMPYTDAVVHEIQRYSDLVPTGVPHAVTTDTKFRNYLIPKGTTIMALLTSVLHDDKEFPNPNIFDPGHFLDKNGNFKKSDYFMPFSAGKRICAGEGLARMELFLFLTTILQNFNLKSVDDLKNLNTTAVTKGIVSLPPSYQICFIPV
Briefly: Drug metabolism assessed as human recombinant CYP2C8-mediated metabolite formation at 0.5 to 150 uM by LC-MS/MS method. The format is ADME. The following applies: recombinant enzyme. In short, it runs like this:
(§1)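 Recombinant P450 (CYP2C8 50, CYP3A4 30, CYP3A5 100; units not given) incubated 10 min at 37°C with repaglinide (8 concentrations, 0.5–150 μM) in 0.1 M phosphate pH 7.4, 10 mM MgCl2, NADPH-regenerating system (1 mM NADP+, isocitrate/isocitrate dehydrogenase). Quenched with ice-cold methanol plus indomethacin internal standard. M1, M2, M4 quantified by LC-MS/MS against authentic standards. Michaelis-Menten fit; mean ± SD, n=3.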

Data set [9] is described as follows: Unbound intrinsic clearance in human hepatic S9 fraction assessed as 10 uM disulfiram-mediated inhibition of 2-despiperidyl-2-(5-carboxypentylamine) repaglinide formation at 0.5 to 150 uM by LC-MS/MS method. The format is tissue-based, Liver. The following applies: s9, 150 µM.
For data set [10], the target named is Cytochrome P450 3A4 (Homo sapiens, UniProt P08684). Briefly: Drug metabolism assessed as human recombinant CYP3A4-mediated metabolite formation at 0.5 to 150 uM by LC-MS/MS method. Format: ADME. The settings on record: recombinant enzyme. Put shortly: as §1
The nature of data set [11]: Unbound intrinsic clearance in human hepatic S9 fraction assessed as IC50 for disulfiram-mediated inhibition of 2-despiperidyl-2-(5-carboxypentylamine) repaglinide formation at 10, 25 and 50 uM by LC-MS/MS method.
The target of data set [12] is Cytochrome P450 3A5 (Homo sapiens, UniProt P20815). Description: Drug metabolism assessed as human recombinant CYP3A5-mediated metabolite formation at 0.5 to 150 uM by LC-MS/MS method. The format is ADME. The following applies: recombinant enzyme. Put shortly: as §1
Substrate in data set [13]: CCOc1cc(CC(=O)N[C@@H](CC(C)C)c2ccccc2N2CCCCC2)ccc1C(=O)O
Description: Activity of human recombinant CYP2C8 expressed in insect cells assessed as enzyme-mediated 3'-hydroxy repaglinide formation by LC-MS/MS method. Format: ADME. In short, it runs like this:
as §1

Substrate in data set [14]: CCOc1cc(CC(=O)N[C@@H](CC(C)C)c2ccccc2N2CCCCC2)ccc1C(=O)O
Description: Activity of human recombinant CYP2C8 expressed in insect cells assessed as enzyme-mediated 2-despiperidyl-2-amino repaglinide formation per picomole of protein at 0.5 to 150 uM by LC-MS/MS method. Format: ADME. In short, it runs like this:
as §1

Substrate in data set [15]: CCOc1cc(CC(=O)N[C@@H](CC(C)C)c2ccccc2N2CCCCC2)ccc1C(=O)O
Description: Activity of human recombinant CYP2C8 expressed in insect cells assessed as enzyme-mediated 2-despiperidyl-2-amino repaglinide formation by LC-MS/MS method. Format: ADME. In short, it runs like this: as §1

Substrate in data set [16]: CCOc1cc(CC(=O)N[C@@H](CC(C)C)c2ccccc2N2CCCCC2)ccc1C(=O)O
Briefly: Activity of human recombinant CYP2C8 expressed in insect cells assessed as enzyme-mediated 3'-hydroxy repaglinide formation per picomole of protein at 0.5 to 150 uM by LC-MS/MS method. Format: ADME. In short, it runs like this: as §1

Substrate in data set [17]: CCOc1cc(CC(=O)N[C@@H](CC(C)C)c2ccccc2N2CCCCC2)ccc1C(=O)O
Briefly: Activity of human recombinant CYP3A5 expressed in insect cells assessed as enzyme-mediated 2-despiperidyl-2-amino repaglinide formation per picomole of protein at 0.5 to 150 uM by LC-MS/MS method. The format is ADME. In short, it runs like this: as §1

Substrate in data set [18]: CCOc1cc(CC(=O)N[C@@H](CC(C)C)c2ccccc2N2CCCCC2)ccc1C(=O)O
Briefly: Activity of human recombinant CYP3A5 expressed in insect cells assessed as enzyme-mediated 3'-hydroxy repaglinide formation per picomole of protein at 0.5 to 150 uM by LC-MS/MS method. The format is ADME. Put shortly: as §1

Substrate in data set [19]: CCOc1cc(CC(=O)N[C@@H](CC(C)C)c2ccccc2N2CCCCC2)ccc1C(=O)O
Briefly: Activity of human recombinant CYP3A5 expressed in insect cells assessed as enzyme-mediated 2-despiperidyl-2-amino repaglinide formation by LC-MS/MS method. The format is ADME. In short, it runs like this: as §1

The term IC50 denotes the concentration needed to halve the response being measured. Usually Km stands for the substrate concentration at which the rate is half of its maximum. The kcat is the maximal rate divided by the concentration of active sites.

Cytochrome P450 3A4, sequence (P08684 whole entry): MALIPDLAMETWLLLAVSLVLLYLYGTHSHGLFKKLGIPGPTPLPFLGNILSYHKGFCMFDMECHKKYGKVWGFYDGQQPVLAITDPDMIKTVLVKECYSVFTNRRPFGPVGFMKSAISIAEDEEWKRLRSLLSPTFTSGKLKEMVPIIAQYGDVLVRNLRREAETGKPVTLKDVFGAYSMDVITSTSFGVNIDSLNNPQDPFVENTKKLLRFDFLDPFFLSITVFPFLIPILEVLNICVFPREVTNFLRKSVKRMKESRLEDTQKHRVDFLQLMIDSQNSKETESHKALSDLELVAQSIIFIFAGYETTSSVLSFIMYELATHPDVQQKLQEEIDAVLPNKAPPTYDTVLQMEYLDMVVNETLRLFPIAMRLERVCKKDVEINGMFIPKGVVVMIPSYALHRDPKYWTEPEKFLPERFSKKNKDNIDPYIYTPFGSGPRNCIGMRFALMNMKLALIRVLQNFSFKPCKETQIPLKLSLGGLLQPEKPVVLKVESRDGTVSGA

Consider `COc1ccc2c(c1)c(CC(=O)O)c(C)n2C(=O)c1ccc(Cl)cc1` [INDOMETHACIN], for which the Retention_time in data set [1] is recorded as 3 min.
With `CCOc1cc(CC(=O)N[C@@H](CC(C)C)c2ccccc2N)ccc1C(=O)O`, the “inhibition (INH)” value in [2] was under 30%. For the same molecule, the Ratio was determined as 85 in data set [3] and 32 in data set [4]. The Retention_time in data set [1] is on record as 2.7 min.
As to `CCOc1cc(CC(=O)N[C@@H](CC(C)C)c2ccccc2N2CCCC(O)C2)ccc1C(=O)O` (stereo partly drawn), in data set [5], the “inhibition (INH)” value was under 30%. The Ratio is on record as 360 in data set [6] and 35 in data set [7]. The molecule also came in with a Retention_time in data set [1] of 2.9 min.
In data set [1], `CCOc1cc(CC(=O)N[C@@H](CC(C)C)c2ccccc2N2CCCCC2)ccc1C(=O)O[C@@H]1O[C@H](C(=O)O)[C@@H](O)[C@H](O)[C@H]1O` gave a Retention_time of 3.4 min.
As to `CCOc1cc(CC(=O)N[C@@H](CC(C)C)c2ccccc2NCCCCC(=O)O)ccc1C(=O)O`, the Drug metabolism in data set [8], in data set [10] and in data set [12] was under 1 nM throughout. Besides, the “inhibition (INH)” value in [9] is 89%. For the same molecule, the Retention_time in data set [1] amounted to 2.8 min. The IC50 in data set [11] was determined as 1200 nM.

B1: Cytochrome P450 2C8 (Homo sapiens) (protein)
chain: T1 sequence (P10632 whole entry)
As for B1, the results for the Km in data set [13] and in data set [15] were 5.7 µM and 25 µM, respectively. Besides, the kcat in [14] came to 0.00133 s⁻¹; in [16], 0.00583 s⁻¹.

B2: Cytochrome P450 3A5 (Homo sapiens) (protein)
chain: MDLIPNLAVETWLLLAVSLVLLYLYGTRTHGLFKRLGIPGPTPLPLLGNVLSYRQGLWKFDTECYKKYGKMWGTYEGQLPVLAITDPDVIRTVLVKECYSVFTNRRSLGPVGFMKSAISLAEDEEWKRIRSLLSPTFTSGKLKEMFPIIAQYGDVLVRNLRREAEKGKPVTLKDIFGAYSMDVITGTSFGVNIDSLNNPQDPFVESTKKFLKFGFLDPLFLSIILFPFLTPVFEALNVSLFPKDTINFLSKSVNRMKKSRLNDKQKHRLDFLQLMIDSQNSKETESHKALSDLELAAQSIIFIFAGYETTSSVLSFTLYELATHPDVQQKLQKEIDAVLPNKAPPTYDAVVQMEYLDMVVNETLRLFPVAIRLERTCKKDVEINGVFIPKGSMVVIPTYALHHDPKYWTEPEEFRPERFSKKKDSIDPYIYTPFGTGPRNCIGMRFALMNMKLALIRVLQNFSFKPCKETQIPLKLDTQGLLQPEKPIVLKVDSRDGTLSGE
Turning to B2, the kcat in data set [17] was 0.00133 s⁻¹; in data set [18], 0.000833 s⁻¹. In addition, the Michaelis-Menten constant (Km) in [19] is 66 µM.
